Calls of active or inactive are those of the source.
What was measured:
[1] = target: Tribbles homolog 2 (Homo sapiens) (UniProt Q92519); test: Inhibition of recombinant full-length human TRB2 at 10 uM using RRRFRPASPLRGPPK as substrate measured after 120 mins in presence of [gamma33P]ATP by scintillation counting method
[2] = target: Serine/threonine-protein kinase STK11 (Homo sapiens) (UniProt Q15831); test: Inhibition of recombinant full-length human LKB1 at 10 uM using LSNLYHQGKFLQTFCGSPLYRRR as substrate measured after 40 mins in presence of [gamma33P]ATP by scintillation counting method
[3] = target: Casein kinase I isoform epsilon (Homo sapiens) (UniProt P49674); test: Inhibition of human CK1epsilon at 10 uM using KRRRALS(p)VASLPGL as substrate measured after 120 mins in presence of [gamma33P]ATP by scintillation counting method
Outline: (§1)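 Kinase panel of 422 kinases screened by Eurofins KinaseProfiler at a single test-compound concentration of 10 µM.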

[4] = tested on: Mitogen-activated protein kinase 14 (Homo sapiens), Q16539 [T106M]; test: Inhibition of recombinant full-length human SAPK2a T106M mutant at 10 uM using myelin basic protein as substrate measured after 40 mins in presence of [gamma33P]ATP by scintillation counting method
[5] = target: Tyrosine-protein kinase JAK2 (Homo sapiens) (UniProt O60674); test: Inhibition of recombinant human JAK2 (808 to end residues) at 10 uM using KTFCGTPEYLAPEVRREPRILSEEEQEMFRDFDYIADWC as substrate measured after 40 mins in presence of [gamma33P]ATP by scintillation counting method
[6] = target: Serine/threonine-protein kinase MARK2 (Homo sapiens) (UniProt Q7KZI7); test: Inhibition of recombinant full-length human PAR1Balpha at 10 uM using KKKVSRSGLYRSPSMPENLNRPR as substrate measured after 40 mins in presence of [gamma33P]ATP by scintillation counting method
[7] = tested on: Epidermal growth factor receptor (Homo sapiens), P00533 [T790M]; test: Inhibition of recombinant human EGFR T790M mutant (696 to end residues) at 10 uM using GGMEDIYFEFMGGKKK as substrate measured after 40 mins in presence of [gamma33P]ATP by scintillation counting method
[8] = target: SRSF protein kinase 2 (Homo sapiens) (UniProt P78362); test: Inhibition of human SRPK2 (46 to end residues) using RSRSRSRSRSRSRSR as substrate measured after 40 mins in presence of [gamma33P]ATP by scintillation counting method; outline: as §1
[9] = target: Tyrosine-protein kinase Srms (Homo sapiens) (UniProt Q9H3Y6); test: Inhibition of human SRMS at 10 uM by radiometric method; outline: as §1
[10] = target: Serine/threonine-protein kinase ICK (Homo sapiens) (UniProt Q9UPZ9); test: Inhibition of recombinant human ICK (1 to 312 residues) at 10 uM using RRRFRPASPLRGPPK as substrate measured after 40 mins in presence of [gamma33P]ATP by scintillation counting method
[11] = target: Ribosomal protein S6 kinase alpha-1 (Homo sapiens) (UniProt Q15418); test: Inhibition of recombinant full-length human Rsk1 at 10 uM using KKKNRTLSVA as substrate measured after 40 mins in presence of [gamma33P]ATP by scintillation counting method
[12] = target: Ephrin type-A receptor 4 (Homo sapiens) (UniProt P54764); test: Inhibition of recombinant human EphA4 (601 to 892 residues) at 10 uM using poly(Glu, Tyr) 4:1 as substrate measured after 40 mins in presence of [gamma33P]ATP by scintillation counting method
[13] = target: Ribosomal protein S6 kinase alpha-2 (Homo sapiens) (UniProt Q15349); test: Inhibition of recombinant full-length human Rsk3 at 10 uM using KKKNRTLSVA as substrate measured after 40 mins in presence of [gamma33P]ATP by scintillation counting method
[14] = target: Mitogen-activated protein kinase 1 (Mus musculus) (UniProt P63085); test: Inhibition of mouse MAPK2 at 10 uM
[15] = target: Protein kinase C iota type (Homo sapiens) (UniProt P41743); test: Inhibition of recombinant full-length human PKCiota at 10 uM using ERMRPRKRQGSVRRRV as substrate measured after 40 mins in presence of [gamma33P]ATP by scintillation counting method
[16] = target: Glycogen synthase kinase-3 alpha (Homo sapiens) (UniProt P49840); test: Inhibition of recombinant human GSK3alpha (2 to end residues) at 10 uM using phospho GS2 peptide as substrate measured after 40 mins in presence of [gamma33P]ATP by scintillation counting method
[17] = target: Mast/stem cell growth factor receptor Kit (Homo sapiens) (UniProt P10721); test: Inhibition of recombinant human c-Kit (544 to end residues) at 10 uM using poly(Glu, Tyr) 4:1 as substrate measured after 40 mins in presence of [gamma33P]ATP by scintillation counting method
[18] = tested on: Ribosomal protein S6 kinase beta-1 (Homo sapiens), P23443 [T412E]; test: Inhibition of recombinant human p70S6K T412E mutant (1 to 421 residues) at 10 uM using KKRNRTLTV as substrate measured after 40 mins in presence of [gamma33P]ATP by scintillation counting method
[19] = target: Cyclin-dependent kinase-like 1 (Homo sapiens) (UniProt Q00532); test: Inhibition of recombinant human CDKL1 (1 to 303 residues) at 10 uM using RRRFRPASPLRGP as substrate measured after 120 mins in presence of [gamma33P]ATP by scintillation counting method
[20] = tested on: Serine/threonine-protein kinase N1 (Homo sapiens), Q16512 [V901I]; test: Inhibition of human PRK1 V901I mutant (498 to end residues) using KKLNRTLSFAEPG as substrate measured after 40 mins in presence of [gamma33P]ATP by scintillation counting method; outline: as §1
[21] = target: Mitogen-activated protein kinase kinase kinase kinase 1 (Homo sapiens) (UniProt Q92918); test: Inhibition of recombinant human HPK1 (1 to 346 residues) at 10 uM using myelin basic protein as substrate measured after 40 mins in presence of [gamma33P]ATP by scintillation counting method
[22] = target: Macrophage-stimulating protein receptor (Homo sapiens) (UniProt Q04912); test: Inhibition of human Ron (983 to end residues) using GGMEDIYFEFMGGKKK as substrate measured after 40 mins in presence of [gamma33P]ATP by scintillation counting method; outline: as §1
[23] = target: Insulin-like growth factor 1 receptor (Homo sapiens) (UniProt P08069); test: Inhibition of recombinant human activated IGF1R (959 to end residues) at 10 uM using KKKSPGEYVNIEFG as substrate measured after 40 mins in presence of [gamma33P]ATP by scintillation counting method
[24] = target: CDC7/Cyclin B1 (Homo sapiens) (UniProt P14635+O00311); test: Inhibition of recombinant full-length human CDC7/cyclinB1 at 10 uM using Histone H1 as substrate measured after 120 mins in presence of [gamma33P]ATP by scintillation counting method; assay type: protein-complex assay

Measured: inhibition

Sequence of Mitogen-activated protein kinase 1 (Mus musculus) (P63085 whole entry): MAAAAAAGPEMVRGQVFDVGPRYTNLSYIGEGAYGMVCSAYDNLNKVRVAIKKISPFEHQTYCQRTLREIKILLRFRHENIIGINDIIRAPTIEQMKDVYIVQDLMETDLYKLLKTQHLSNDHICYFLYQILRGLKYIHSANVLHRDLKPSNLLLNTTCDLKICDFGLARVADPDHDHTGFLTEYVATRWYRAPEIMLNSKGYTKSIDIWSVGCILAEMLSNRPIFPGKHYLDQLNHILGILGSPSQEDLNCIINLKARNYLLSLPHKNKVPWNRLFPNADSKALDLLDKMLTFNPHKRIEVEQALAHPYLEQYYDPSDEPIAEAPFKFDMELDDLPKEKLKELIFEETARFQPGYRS
Sequence of Serine/threonine-protein kinase MARK2 (Homo sapiens) (Q7KZI7 whole entry): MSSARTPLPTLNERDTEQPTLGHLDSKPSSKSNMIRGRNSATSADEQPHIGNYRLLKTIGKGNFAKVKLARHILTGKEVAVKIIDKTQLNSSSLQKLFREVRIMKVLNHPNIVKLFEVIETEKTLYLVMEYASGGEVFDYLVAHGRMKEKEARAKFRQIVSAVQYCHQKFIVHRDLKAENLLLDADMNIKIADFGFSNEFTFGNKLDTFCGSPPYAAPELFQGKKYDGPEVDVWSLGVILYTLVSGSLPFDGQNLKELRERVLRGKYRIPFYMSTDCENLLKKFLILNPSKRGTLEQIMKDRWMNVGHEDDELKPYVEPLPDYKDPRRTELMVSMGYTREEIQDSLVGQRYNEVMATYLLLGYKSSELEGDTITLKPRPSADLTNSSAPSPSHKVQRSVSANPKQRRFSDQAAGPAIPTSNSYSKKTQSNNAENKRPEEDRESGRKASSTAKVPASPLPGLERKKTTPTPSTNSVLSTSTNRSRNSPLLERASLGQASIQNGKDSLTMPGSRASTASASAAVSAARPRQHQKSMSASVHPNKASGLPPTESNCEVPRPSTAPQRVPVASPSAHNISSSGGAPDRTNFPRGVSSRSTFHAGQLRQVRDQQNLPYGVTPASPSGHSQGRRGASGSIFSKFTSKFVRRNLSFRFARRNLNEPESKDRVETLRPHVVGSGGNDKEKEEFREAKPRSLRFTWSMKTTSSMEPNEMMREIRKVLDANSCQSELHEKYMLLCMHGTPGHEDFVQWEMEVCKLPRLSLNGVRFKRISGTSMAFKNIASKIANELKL
Sequence of Ephrin type-A receptor 4 (Homo sapiens) (P54764 whole entry, the tested form may be a part): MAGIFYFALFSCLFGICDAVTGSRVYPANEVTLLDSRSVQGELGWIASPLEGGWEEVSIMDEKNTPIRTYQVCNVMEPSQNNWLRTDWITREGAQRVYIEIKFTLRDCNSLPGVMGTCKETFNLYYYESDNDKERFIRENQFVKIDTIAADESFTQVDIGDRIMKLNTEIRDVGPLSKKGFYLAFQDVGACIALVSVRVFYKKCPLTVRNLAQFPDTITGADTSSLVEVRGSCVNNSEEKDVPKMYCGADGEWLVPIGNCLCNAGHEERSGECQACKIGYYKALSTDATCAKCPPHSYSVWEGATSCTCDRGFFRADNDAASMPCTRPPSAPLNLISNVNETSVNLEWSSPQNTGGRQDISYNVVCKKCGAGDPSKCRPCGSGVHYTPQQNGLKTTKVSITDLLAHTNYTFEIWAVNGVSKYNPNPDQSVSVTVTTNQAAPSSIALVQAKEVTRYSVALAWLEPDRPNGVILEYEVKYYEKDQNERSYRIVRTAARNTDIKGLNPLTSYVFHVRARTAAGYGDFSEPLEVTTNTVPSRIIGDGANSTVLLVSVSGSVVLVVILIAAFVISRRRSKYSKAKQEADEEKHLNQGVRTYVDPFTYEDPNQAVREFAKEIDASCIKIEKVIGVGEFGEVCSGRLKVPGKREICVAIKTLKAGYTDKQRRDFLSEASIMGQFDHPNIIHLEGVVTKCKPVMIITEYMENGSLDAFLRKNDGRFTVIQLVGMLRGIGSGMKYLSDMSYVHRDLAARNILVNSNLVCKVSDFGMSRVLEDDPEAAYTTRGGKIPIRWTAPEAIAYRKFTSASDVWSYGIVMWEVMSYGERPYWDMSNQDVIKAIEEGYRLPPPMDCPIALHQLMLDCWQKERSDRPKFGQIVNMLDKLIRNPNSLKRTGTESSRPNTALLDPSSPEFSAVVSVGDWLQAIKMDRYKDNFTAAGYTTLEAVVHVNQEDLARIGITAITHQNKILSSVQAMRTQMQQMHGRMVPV
Sequence of Ribosomal protein S6 kinase beta-1 (Homo sapiens), P23443 [T412E] (P23443 whole entry T412E, looked up, the tested form may be a part): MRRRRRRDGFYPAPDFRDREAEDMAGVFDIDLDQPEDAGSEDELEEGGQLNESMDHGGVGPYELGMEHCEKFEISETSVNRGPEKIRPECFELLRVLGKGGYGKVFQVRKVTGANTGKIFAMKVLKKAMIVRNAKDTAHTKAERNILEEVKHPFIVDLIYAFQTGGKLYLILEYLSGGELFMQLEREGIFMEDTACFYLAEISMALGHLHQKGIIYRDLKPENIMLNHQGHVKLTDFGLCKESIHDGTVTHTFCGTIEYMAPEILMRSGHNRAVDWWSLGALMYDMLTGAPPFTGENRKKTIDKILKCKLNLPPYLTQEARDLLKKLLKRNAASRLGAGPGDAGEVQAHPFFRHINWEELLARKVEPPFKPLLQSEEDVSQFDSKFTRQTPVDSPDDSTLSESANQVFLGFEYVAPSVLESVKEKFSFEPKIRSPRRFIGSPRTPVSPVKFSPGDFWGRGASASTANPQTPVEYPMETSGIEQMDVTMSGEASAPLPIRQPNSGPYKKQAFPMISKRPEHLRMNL
Sequence of SRSF protein kinase 2 (Homo sapiens) (P78362 whole entry, looked up): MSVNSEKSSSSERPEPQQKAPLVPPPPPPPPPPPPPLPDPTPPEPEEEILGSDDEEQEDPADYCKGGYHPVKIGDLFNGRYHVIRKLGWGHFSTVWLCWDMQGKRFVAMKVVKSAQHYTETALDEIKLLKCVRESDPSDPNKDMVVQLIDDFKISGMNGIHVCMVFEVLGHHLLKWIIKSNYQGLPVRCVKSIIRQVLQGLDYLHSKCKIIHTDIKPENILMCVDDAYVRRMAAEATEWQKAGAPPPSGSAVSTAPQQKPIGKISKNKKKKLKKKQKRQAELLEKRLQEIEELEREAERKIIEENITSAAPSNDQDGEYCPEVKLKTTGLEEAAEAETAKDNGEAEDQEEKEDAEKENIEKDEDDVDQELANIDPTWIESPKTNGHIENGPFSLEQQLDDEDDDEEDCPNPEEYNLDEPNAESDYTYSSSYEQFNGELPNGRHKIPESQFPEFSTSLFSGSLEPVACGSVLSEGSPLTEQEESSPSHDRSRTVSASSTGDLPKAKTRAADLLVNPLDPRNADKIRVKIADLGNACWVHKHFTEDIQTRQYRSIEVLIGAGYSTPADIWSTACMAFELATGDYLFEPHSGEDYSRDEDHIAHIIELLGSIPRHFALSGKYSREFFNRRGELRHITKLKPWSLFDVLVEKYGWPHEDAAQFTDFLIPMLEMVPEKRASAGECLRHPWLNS
Sequence of Serine/threonine-protein kinase N1 (Homo sapiens), Q16512 [V901I] (Q16512 whole entry V901I, the tested form may be a part): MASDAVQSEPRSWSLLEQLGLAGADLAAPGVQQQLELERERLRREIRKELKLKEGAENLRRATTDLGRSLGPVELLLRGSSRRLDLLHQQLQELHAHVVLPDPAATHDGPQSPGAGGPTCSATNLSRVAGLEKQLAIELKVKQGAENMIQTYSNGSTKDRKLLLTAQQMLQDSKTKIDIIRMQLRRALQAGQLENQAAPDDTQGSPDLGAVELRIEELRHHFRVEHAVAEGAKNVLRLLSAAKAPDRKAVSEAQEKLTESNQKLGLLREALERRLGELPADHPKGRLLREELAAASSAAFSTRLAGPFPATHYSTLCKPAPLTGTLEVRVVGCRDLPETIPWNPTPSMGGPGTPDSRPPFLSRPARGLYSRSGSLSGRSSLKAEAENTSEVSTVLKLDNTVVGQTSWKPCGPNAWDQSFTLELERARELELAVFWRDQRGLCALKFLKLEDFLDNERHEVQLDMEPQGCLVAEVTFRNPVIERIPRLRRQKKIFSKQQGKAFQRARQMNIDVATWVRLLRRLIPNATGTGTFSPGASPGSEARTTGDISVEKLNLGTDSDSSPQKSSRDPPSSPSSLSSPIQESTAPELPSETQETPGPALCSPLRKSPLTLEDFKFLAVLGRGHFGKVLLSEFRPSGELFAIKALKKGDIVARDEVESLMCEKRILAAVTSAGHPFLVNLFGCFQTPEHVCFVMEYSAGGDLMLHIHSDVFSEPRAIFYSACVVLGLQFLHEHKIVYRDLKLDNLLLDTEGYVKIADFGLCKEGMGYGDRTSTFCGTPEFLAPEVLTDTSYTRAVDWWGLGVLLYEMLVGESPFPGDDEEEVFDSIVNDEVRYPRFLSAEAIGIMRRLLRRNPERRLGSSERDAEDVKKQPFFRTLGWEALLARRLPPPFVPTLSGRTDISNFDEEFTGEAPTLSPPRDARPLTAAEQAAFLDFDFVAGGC
Sequence of Mitogen-activated protein kinase 14 (Homo sapiens), Q16539 [T106M] (Q16539 whole entry T106M): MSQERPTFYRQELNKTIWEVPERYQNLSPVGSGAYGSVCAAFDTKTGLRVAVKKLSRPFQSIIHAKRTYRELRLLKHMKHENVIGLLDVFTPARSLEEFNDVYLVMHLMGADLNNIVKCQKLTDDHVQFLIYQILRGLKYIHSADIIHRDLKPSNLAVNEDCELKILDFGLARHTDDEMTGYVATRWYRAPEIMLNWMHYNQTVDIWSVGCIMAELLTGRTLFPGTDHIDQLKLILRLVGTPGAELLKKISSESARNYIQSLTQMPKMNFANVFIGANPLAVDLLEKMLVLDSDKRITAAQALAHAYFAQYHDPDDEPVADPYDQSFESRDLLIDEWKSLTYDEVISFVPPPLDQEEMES
Sequence of Tribbles homolog 2 (Homo sapiens) (Q92519 whole entry): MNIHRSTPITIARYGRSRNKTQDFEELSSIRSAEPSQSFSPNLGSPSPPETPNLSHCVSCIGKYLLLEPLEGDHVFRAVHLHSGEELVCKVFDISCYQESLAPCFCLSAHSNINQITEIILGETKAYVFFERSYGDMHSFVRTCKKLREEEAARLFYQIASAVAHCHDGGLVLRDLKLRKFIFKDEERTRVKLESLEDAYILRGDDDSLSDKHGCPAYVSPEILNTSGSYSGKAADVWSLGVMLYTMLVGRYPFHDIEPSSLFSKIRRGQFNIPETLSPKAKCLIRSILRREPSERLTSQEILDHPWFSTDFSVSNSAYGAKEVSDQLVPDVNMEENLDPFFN

CN1C[C@H](Nc2nc3cc[nH]c3c(=O)n2C)C[C@H](c2ccc3c(c2)OCCO3)C1
inactive: all assays above

Reference: ChEMBL document CHEMBL4350961, “Discovery of Pyrrolo[3,2- d]pyrimidin-4-one Derivatives as a New Class of Potent and Cell-Active Inhibitors of P300/CBP-Associated Factor Bromodomain” (J Med Chem, 2019)
